Data published in ChEMBL document CHEMBL1926550, “Synthesis and antibacterial activity of naphthyridone derivatives containing mono/difluoro-methyloxime pyrrolidine scaffolds” (2012).
Values after ≈ are worked out from the molar mass of the structure shown.

Experiments:
Format in all cases: functional
[1] = system: Staphylococcus epidermidis; experiment: Antibacterial activity against methicillin-resistant Staphylococcus epidermidis 10-2 after 18 hrs by two fold serial dilution method; conditions: 10-2, 18 h
How it was run: (§1)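 Agar two-fold serial dilution in melted Mueller-Hinton agar, 128 to 0.008 μg/mL. Plates inoculated with 10⁴ cfu, incubated 35 °C for 18 h. MIC taken as lowest concentration giving no visible growth on the plate.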

Enterococcus faecium [2] = experiment: Antibacterial activity against Enterococcus faecium 09-5 after 18 hrs by two fold serial dilution method; conditions: 09-5, 18 h
How it was run: (§2)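 Agar two-fold serial dilution in melted Mueller-Hinton agar, final concentrations 128 down to 0.008 μg/mL. Plates inoculated with 10⁴ cfu and incubated at 35 °C for 18 h. MIC taken as the lowest concentration giving no visible growth on the plate.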

Enterococcus faecium [3] = experiment: Antibacterial activity against Enterococcus faecium 09-3 after 18 hrs by two fold serial dilution method; conditions: 09-3, 18 h; how it was run: as §2
Staphylococcus aureus [4] = experiment: Antibacterial activity against methicillin-resistant Staphylococcus aureus 10-1 after 18 hrs by two fold serial dilution method; conditions: 10-1, 18 h; how it was run: as §1
Staphylococcus aureus [5] = experiment: Ratio of gemifloxacin MIC to compound MIC for methicillin-resistant Staphylococcus aureus 10-2
Staphylococcus aureus [6] = experiment: Antibacterial activity against methicillin-sensitive Staphylococcus aureus 10-3 after 18 hrs by two fold serial dilution method; conditions: 10-3, 18 h; how it was run: as §2
Staphylococcus aureus [7] = experiment: Ratio of ciprofloxacin MIC to compound MIC for methicillin-resistant Staphylococcus aureus 10-2
Escherichia coli [8] = experiment: Antibacterial activity against Escherichia coli 10-1 after 18 hrs by two fold serial dilution method; conditions: 10-1, 18 h; how it was run: as §2
Escherichia coli [9] = experiment: Antibacterial activity against Escherichia coli 10-2 after 18 hrs by two fold serial dilution method; conditions: 10-2, 18 h; how it was run: as §2
[10] = system: Staphylococcus epidermidis; experiment: Antibacterial activity against methicillin-sensitive Staphylococcus epidermidis 10-1 after 18 hrs by two fold serial dilution method; conditions: 10-1, 18 h; how it was run: as §2
Enterococcus faecalis [11] = experiment: Antibacterial activity against Enterococcus faecalis 09-1 after 18 hrs by two fold serial dilution method; conditions: 09-1, 18 h; how it was run: as §2
Enterococcus faecalis [12] = experiment: Ratio of ciprofloxacin MIC to compound MIC for Enterococcus faecalis 09-2
Staphylococcus aureus [13] = experiment: Antibacterial activity against methicillin-sensitive Staphylococcus aureus 10-6 after 18 hrs by two fold serial dilution method; conditions: 10-6, 18 h; how it was run: as §2
Pseudomonas aeruginosa [14] = experiment: Antibacterial activity against Pseudomonas aeruginosa ATCC 27853 after 18 hrs by two fold serial dilution method; conditions: ATCC 27853, 18 h; how it was run: as §2
Klebsiella pneumoniae [15] = experiment: Antibacterial activity against Klebsiella pneumoniae 10-3 after 18 hrs by two fold serial dilution method; conditions: 10-3, 18 h; how it was run: as §2
Escherichia coli [16] = experiment: Antibacterial activity against Escherichia coli 09-2 after 18 hrs by two fold serial dilution method; conditions: 09-2, 18 h; how it was run: as §2
Enterococcus faecalis [17] = experiment: Antibacterial activity against Enterococcus faecalis 09-2 after 18 hrs by two fold serial dilution method; conditions: 09-2, 18 h; how it was run: as §2
Pseudomonas aeruginosa [18] = experiment: Antibacterial activity against Pseudomonas aeruginosa 10-2 after 18 hrs by two fold serial dilution method; conditions: 10-2, 18 h; how it was run: as §2
Escherichia coli [19] = experiment: Antibacterial activity against Escherichia coli 09-1 after 18 hrs by two fold serial dilution method; conditions: 09-1, 18 h; how it was run: as §2
Staphylococcus aureus [20] = experiment: Antibacterial activity against methicillin-sensitive Staphylococcus aureus 10-2 after 18 hrs by two fold serial dilution method; conditions: 10-2, 18 h; how it was run: as §2
Enterococcus faecium [21] = experiment: Antibacterial activity against Enterococcus faecium 09-4 after 18 hrs by two fold serial dilution method; conditions: 09-4, 18 h; how it was run: as §2
Staphylococcus aureus [22] = experiment: Antibacterial activity against methicillin-resistant Staphylococcus aureus 10-2 after 18 hrs by two fold serial dilution method; conditions: 10-2, 18 h; how it was run: as §1
Staphylococcus aureus [23] = experiment: Antibacterial activity against methicillin-resistant Staphylococcus aureus 10-3 after 18 hrs by two fold serial dilution method; conditions: 10-3, 18 h; how it was run: as §1
Pseudomonas aeruginosa [24] = experiment: Antibacterial activity against Pseudomonas aeruginosa 10-3 after 18 hrs by two fold serial dilution method; conditions: 10-3, 18 h; how it was run: as §2
Enterococcus faecalis [25] = experiment: Ratio of gemifloxacin MIC to compound MIC for Enterococcus faecalis 09-2
[26] = system: Staphylococcus epidermidis; experiment: Antibacterial activity against methicillin-sensitive Staphylococcus epidermidis 10-2 after 18 hrs by two fold serial dilution method; conditions: 10-2, 18 h; how it was run: as §2
Enterococcus faecalis [27] = experiment: Ratio of moxifloxacin MIC to compound MIC for Enterococcus faecalis 09-2
Staphylococcus aureus [28] = experiment: Ratio of moxifloxacin MIC to compound MIC for methicillin-resistant Staphylococcus aureus 10-2
[29] = system: Staphylococcus epidermidis; experiment: Antibacterial activity against methicillin-resistant Staphylococcus epidermidis 10-1 after 18 hrs by two fold serial dilution method; conditions: 10-1, 18 h; how it was run: as §1
Enterococcus faecium [30] = experiment: Antibacterial activity against Enterococcus faecium 09-6 after 18 hrs by two fold serial dilution method; conditions: 09-6, 18 h; how it was run: as §2
Klebsiella pneumoniae [31] = experiment: Antibacterial activity against Klebsiella pneumoniae 10-1 after 18 hrs by two fold serial dilution method; conditions: 10-1, 18 h; how it was run: as §2
Klebsiella pneumoniae [32] = experiment: Antibacterial activity against Klebsiella pneumoniae 09-2 after 18 hrs by two fold serial dilution method; conditions: 09-2, 18 h; how it was run: as §2
Staphylococcus aureus [33] = experiment: Antibacterial activity against methicillin-sensitive Staphylococcus aureus 10-1 after 18 hrs by two fold serial dilution method; conditions: 10-1, 18 h; how it was run: as §2
Staphylococcus aureus [34] = experiment: Antibacterial activity against methicillin-sensitive Staphylococcus aureus 10-5 after 18 hrs by two fold serial dilution method; conditions: 10-5, 18 h; how it was run: as §2
Staphylococcus aureus [35] = experiment: Antibacterial activity against Staphylococcus aureus ATCC 25923 after 18 hrs by two fold serial dilution method; conditions: ATCC 25923, 18 h; how it was run: as §2
Staphylococcus aureus [36] = experiment: Antibacterial activity against methicillin-sensitive Staphylococcus aureus 10-4 after 18 hrs by two fold serial dilution method; conditions: 10-4, 18 h; how it was run: as §2
Enterococcus faecium [37] = experiment: Antibacterial activity against Enterococcus faecium 09-1 after 18 hrs by two fold serial dilution method; conditions: 09-1, 18 h; how it was run: as §2
Escherichia coli [38] = experiment: Antibacterial activity against Escherichia coli 10-3 after 18 hrs by two fold serial dilution method; conditions: 10-3, 18 h; how it was run: as §2
Pseudomonas aeruginosa [39] = experiment: Antibacterial activity against Pseudomonas aeruginosa 10-1 after 18 hrs by two fold serial dilution method; conditions: 10-1, 18 h; how it was run: as §2
Escherichia coli [40] = experiment: Antibacterial activity against Escherichia coli ATCC 25922 after 18 hrs by two fold serial dilution method; conditions: ATCC 25922, 18 h; how it was run: as §2
Staphylococcus aureus [41] = experiment: Antibacterial activity against methicillin-resistant Staphylococcus aureus 10-4 after 18 hrs by two fold serial dilution method; conditions: 10-4, 18 h; how it was run: as §1
Escherichia coli [42] = experiment: Antibacterial activity against Escherichia coli 09-3 after 18 hrs by two fold serial dilution method; conditions: 09-3, 18 h; how it was run: as §2
Enterococcus faecium [43] = experiment: Antibacterial activity against Enterococcus faecium 09-2 after 18 hrs by two fold serial dilution method; conditions: 09-2, 18 h; how it was run: as §2
Streptococcus pneumoniae = experiment: Antibacterial activity against Streptococcus pneumoniae 10-1 after 18 hrs by two fold serial dilution method; conditions: 10-1, 18 h; how it was run: as §2

CC1(CN)CN(c2nc3c(cc2F)c(=O)c(C(=O)O)cn3C2CC2)C/C1=N\OCF (racemic)
MIC [1]: 0.5 µg/mL (≈ 1.19 µM) | MIC (Enterococcus faecium [2]): 16 µg/mL (≈ 38 µM) | MIC (Enterococcus faecium [3]): 8 µg/mL (≈ 19 µM) | MIC (Staphylococcus aureus [4]): 4 µg/mL (≈ 9.49 µM) | Ratio (Staphylococcus aureus [5]): 2 | MIC (Staphylococcus aureus [6]): 0.25 µg/mL (≈ 0.593 µM) | Ratio (Staphylococcus aureus [7]): 64 | MIC (Escherichia coli [8]): 64 µg/mL (≈ 152 µM) | MIC (Escherichia coli [9]): 0.125 µg/mL (≈ 0.297 µM) | MIC [10]: 8 µg/mL (≈ 19 µM) | MIC (Enterococcus faecalis [11]): 4 µg/mL (≈ 9.49 µM) | Ratio (Enterococcus faecalis [12]): 64 | MIC (Staphylococcus aureus [13]): 0.125 µg/mL (≈ 0.297 µM) | MIC (Pseudomonas aeruginosa [14]): 0.125 µg/mL (≈ 0.297 µM) | MIC (Klebsiella pneumoniae [15]): 0.125 µg/mL (≈ 0.297 µM) | MIC (Escherichia coli [16]): > 128 µg/mL | MIC (Enterococcus faecalis [17]): 1 µg/mL (≈ 2.37 µM) | MIC (Pseudomonas aeruginosa [18]): 16 µg/mL (≈ 38 µM) | MIC (Escherichia coli [19]): 64 µg/mL (≈ 152 µM) | MIC (Staphylococcus aureus [20]): 1 µg/mL (≈ 2.37 µM) | MIC (Enterococcus faecium [21]): 0.06 µg/mL (≈ 0.142 µM) | MIC (Staphylococcus aureus [22]): 0.25 µg/mL (≈ 0.593 µM) | MIC (Staphylococcus aureus [23]): 4 µg/mL (≈ 9.49 µM) | MIC (Pseudomonas aeruginosa [24]): 4 µg/mL (≈ 9.49 µM) | Ratio (Enterococcus faecalis [25]): 4 | MIC [26]: 64 µg/mL (≈ 152 µM) | Ratio (Enterococcus faecalis [27]): 16 | Ratio (Staphylococcus aureus [28]): 32 | MIC [29]: 1 µg/mL (≈ 2.37 µM) | MIC (Enterococcus faecium [30]): 0.06 µg/mL (≈ 0.142 µM) | MIC (Klebsiella pneumoniae [31]): 0.015 µg/mL (≈ 0.0356 µM) | MIC (Klebsiella pneumoniae [32]): 128 µg/mL (≈ 304 µM) | MIC (Staphylococcus aureus [33]): 0.06 µg/mL (≈ 0.142 µM) | MIC (Staphylococcus aureus [34]): 0.03 µg/mL (≈ 0.0712 µM) | MIC (Staphylococcus aureus [35]): 0.008 µg/mL (≈ 0.019 µM) | MIC (Staphylococcus aureus [36]): 0.06 µg/mL (≈ 0.142 µM) | MIC (Enterococcus faecium [37]): 16 µg/mL (≈ 38 µM) | MIC (Escherichia coli [38]): 32 µg/mL (≈ 75.9 µM) | MIC (Pseudomonas aeruginosa [39]): 0.008 µg/mL (≈ 0.019 µM) | MIC (Escherichia coli [40]): 0.008 µg/mL (≈ 0.019 µM) | MIC (Staphylococcus aureus [41]): 4 µg/mL (≈ 9.49 µM) | MIC (Escherichia coli [42]): 32 µg/mL (≈ 75.9 µM) | MIC (Enterococcus faecium [43]): 16 µg/mL (≈ 38 µM) | MIC (Streptococcus pneumoniae): 0.5 µg/mL (≈ 1.19 µM)
